Laboratory results: ChEMBL document CHEMBL4414680, “Identification of new potent A1 adenosine receptor antagonists using a multistage virtual screening approach” (Eur J Med Chem, 2020)

What was measured:
[1] = molecular target: T1, Adenosine receptor A1 (Homo sapiens, UniProt P30542); test: Displacement of [3H]DPCPX from human A1AR expressed in CHO cells incubated for 50 mins by radioligand binding assay; assay type: cell-based
T1 sequence (P30542 whole entry): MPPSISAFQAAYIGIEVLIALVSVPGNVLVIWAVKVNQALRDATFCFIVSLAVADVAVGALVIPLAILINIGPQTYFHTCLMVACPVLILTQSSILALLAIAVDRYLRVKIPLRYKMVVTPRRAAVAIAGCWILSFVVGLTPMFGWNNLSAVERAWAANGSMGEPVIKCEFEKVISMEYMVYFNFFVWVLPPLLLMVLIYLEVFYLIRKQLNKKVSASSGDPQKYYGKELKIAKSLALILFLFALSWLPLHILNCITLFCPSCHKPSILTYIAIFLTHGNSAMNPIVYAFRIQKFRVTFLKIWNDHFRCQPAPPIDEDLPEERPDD

[2] = molecular target: Adenosine receptor A2a (Homo sapiens, UniProt P29274); test: Displacement of [3H]ZM241385 from human A2AR expressed in CHO cells after 90 mins by radioligand binding assay; assay type: cell-based
[3] = organism: Homo sapiens; test: Selectivity index, ratio of Ki for human A1AR expressed in CHO cells to Ki for human A2AR expressed in CHO cells by radioligand binding assay; assay type: cell-based
[4] = molecular target: T1, Adenosine receptor A1; test: Antagonist activity at human A1AR expressed in CHO-K1 cells assessed as reduction in NECA-induced inhibition of forskolin-stimulated cAMP accumulation incubated for 30 mins by fluorescence based assay; assay type: functional, cell-based
Outline: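 CHO-K1 cells stably expressing human A1AR, grown in F12K + 10% FBS + 800 µg/ml hygromycin B at 37 ℃/5% CO2, resuspended in HBSS with 0.1% BSA, 20 mM HEPES, 100 nM IBMX; 8000 cells/well. Ten 3-fold compound dilutions; forskolin (8 µM) plus NECA (40 nM) added, 30 min at 37 ℃. HTRF cAMP detection (Eu3+ cryptate anti-cAMP, d2-cAMP), 1 h room temperature, read at 665/615 nm.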

Chain of Adenosine receptor A2a (P29274 whole entry): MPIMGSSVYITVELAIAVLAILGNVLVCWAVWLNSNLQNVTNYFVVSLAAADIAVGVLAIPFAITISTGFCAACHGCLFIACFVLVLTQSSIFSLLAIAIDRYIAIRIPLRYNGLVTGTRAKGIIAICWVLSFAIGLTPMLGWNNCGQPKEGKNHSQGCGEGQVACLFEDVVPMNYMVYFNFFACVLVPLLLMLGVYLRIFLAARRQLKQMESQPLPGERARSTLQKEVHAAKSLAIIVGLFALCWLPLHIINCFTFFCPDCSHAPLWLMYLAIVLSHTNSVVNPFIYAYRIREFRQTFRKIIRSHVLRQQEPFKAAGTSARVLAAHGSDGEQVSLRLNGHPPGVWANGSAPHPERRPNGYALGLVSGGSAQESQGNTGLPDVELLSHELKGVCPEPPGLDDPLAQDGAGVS

Compound | Ki [1] [µM] | Ki [2] [µM] | IC50 [4] [µM] | Ratio Ki [3]
Oc1ccccc1Nc1nc(-c2ccccc2)c2cc(Cl)ccc2n1 | 20 |  |  | 
CC(C)CN1C(=O)/C(=C/c2c(NCCc3ccccc3)nc3ccccn3c2=O)SC1=S | 13.5 |  |  | 
CCC(C(=O)n1nc(-c2ccccc2)nc1N)c1ccccc1 (stereo unspecified) | 10.7 |  |  | 
CC(C)C(=O)Nc1nc2n(n1)C(c1ccccc1Cl)C=C(c1ccccc1)N2 (stereo unspecified) | 32.4 |  |  | 
O=C1CC(C(=O)Nc2ccccc2)c2c(nc(SCc3ccccc3F)[nH]c2=O)N1 (stereo unspecified) | 7.24 |  |  | 
CCCN(CCC)c1c(-c2ccccc2)c2cc(Cl)ccc2[nH]c1=O | 25.7 |  |  | 
Cc1ccc(C2=CC(c3ccccc3Cl)n3nc(CCCO)nc3N2)cc1 (stereo unspecified) | 18.6 |  |  | 
CCOC(=O)N1CCN(c2cc(NC3CCCCC3)c3c4c(onc24)-c2ccccc2C3=O)CC1 | 19.5 |  |  | 

These reach a lower Ki [1]. Values come first.

Ki [1] [µM] | Ki [2] [µM] | IC50 [4] [µM] | Compound | Ratio Ki [3]
6.92 |  |  | Cc1cc(C)nc(Nc2nc(-c3ccccc3)c3ccc(Cl)cc3n2)n1 | 
3.24 |  |  | Cc1cc(=O)n2c(n1)NC(Nc1cccc(C)c1C)=NC2c1ccc(F)cc1 (stereo unspecified) | 
3.02 |  |  | COc1ccc(/C=C/c2ccnc3nc(N4CCCCC4)[nH]c(=O)c23)cc1 | 
1.12 |  |  | COc1ccccc1CNC(=O)c1cc(Nc2ccccc2C)nc2ccccc12 | 
0.776 | > 100 | 1.48 | O=c1[nH]c(N2CCCC2)nc2nccc(-c3ccc(Cl)cc3)c12 | < 0.01
0.708 | > 100 | 1.26 | C=CCn1c(SCc2ccccn2)nc2c([nH]c3ccccc32)c1=O | < 0.01
0.589 | 36.3 | 2.82 | O=C(Cn1cc(-c2ccccc2)c2ncn(C3CC3)c(=O)c21)NCc1ccc(F)cc1 | 0.016
0.513 | > 100 | 3.09 | Cc1ccc(C(=O)Nc2c(C(=O)NC3CCCC3)[nH]c3ccc(C)cc23)cc1 | < 0.01
0.209 | 38 | 1.86 | COc1ccc(-c2cc(-c3cccc(Br)c3)c(C#N)c(N)n2)cc1 | 0.006
0.0741 | > 100 | 0.417 | N#Cc1c(N)nc2c(c1-c1ccc3c(c1)OCO3)CCCC2 | < 0.001
